How the values were obtained:
[1] = tested on: MCF7; assay: Growth inhibition of human MCF7 cells after 72 hrs by MTT assay; type: functional; settings: MCF7, 72 h
[2] = tested on: T98G; assay: Growth inhibition of pro-apoptotic stimuli-resistant human T98G cells after 72 hrs by MTT assay; type: functional
Procedure, shortened: (§1)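 Cells seeded at 10,000 to 40,000 cells/mL depending on cell type and allowed to attach for 24 h. They were then cultured 72 h with or without compound (untreated control). Living cells were measured by MTT reduction to formazan, read at 570 nm against a 630 nm reference. GI50 was derived from the growth levels.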

[3] = tested on: B16-F10; assay: Growth inhibition of pro-apoptotic stimuli-sensitive mouse B16F10 cells after 72 hrs by MTT assay; type: functional; settings: B16-F10, 72 h; procedure, shortened: as §1
[4] = Growth inhibition of pro-apoptotic stimuli-sensitive human Hs683 cells after 72 hrs by MTT assay; type: functional; settings: Hs 683, 72 h; procedure, shortened: as §1
[5] = tested on: SK-MEL-28; assay: Growth inhibition of pro-apoptotic stimuli-resistant human SK-MEL-28 cells after 72 hrs by MTT assay; type: functional; settings: SK-MEL-28, 72 h; procedure, shortened: as §1
[6] = tested on: PC-3; assay: Growth inhibition of human PC3 cells after 72 hrs by MTT assay; type: functional; settings: PC-3, 72 h
[7] = tested on: A549; assay: Growth inhibition of pro-apoptotic stimuli-resistant human A549 cells after 72 hrs by MTT assay; type: functional; settings: A549, 72 h; procedure, shortened: as §1
[8] = Growth inhibition of pro-apoptotic stimuli-resistant human U373 cells after 72 hrs by MTT assay; type: functional, U-373MG ATCC; settings: U373 MG; procedure, shortened: as §1
[9] = Chemical stability of the compound at pH 5 to 7.4; type: physicochemical; settings: buffer
[10] = Ratio of lycorine GI50 to compound GI50 for pro-apoptotic stimuli-resistant human U373 cells after 72 hrs by MTT assay; type: functional, U-373MG ATCC

In the case of O=C(O[C@H]1[C@H]2c3cc4c(cc3CN3CCC(=C[C@@H]1O)[C@H]23)OCO4)c1ccccc1, the GI50 [1] is reported as 5 µM, the GI50 [2] is reported as 32 µM and the GI50 [3] is reported as 8 µM. For the same molecule, the GI50 [4] was 4 µM, the GI50 [5] was 4 µM and the GI50 [6] was 5 µM. It also gave a GI50 [7] of 32 µM and a GI50 [8] of 0.6 µM.
With CC(C)[Si](O[C@H]1C=C2CCN3Cc4cc5c(cc4[C@H]([C@@H]1O)[C@@H]23)OCO5)(C(C)C)C(C)C the GI50 [1] was 24 µM, the GI50 [2] was 11 µM and the GI50 [3] was 22 µM. For the same molecule, the GI50 [4] was 22 µM, the GI50 [5] was 26 µM and the GI50 [6] was 18 µM. It also gave a GI50 [7] of 15 µM and a GI50 [8] of 13 µM.
With O=C(O[C@H]1[C@H]2c3cc4c(cc3CN3CCC(=C[C@@H]1OC(=O)c1ccccc1)[C@H]23)OCO4)c1ccccc1 the GI50 [1] was 20 µM, the GI50 [2] was 54 µM and the GI50 [3] was 24 µM. For the same molecule, the GI50 [4] was 10 µM, the GI50 [5] was 29 µM and the GI50 [6] was 11 µM. The GI50 [7] was 54 µM and the GI50 [8] was 1 µM.
O=C(O[C@H]1C=C2CCN3Cc4cc5c(cc4[C@H]([C@@H]1O)[C@@H]23)OCO5)c1ccccc1 gave a GI50 [1] of 23 µM, a GI50 [2] of 70 µM and a GI50 [3] of 21 µM. The GI50 [4] was 6 µM, the GI50 [5] was 60 µM and the GI50 [6] was 34 µM. The GI50 [7] was 70 µM and the GI50 [8] was 1 µM.
Work on CCCCCCCCCCCCCCCC(=O)O[C@H]1[C@H]2c3cc4c(cc3CN3CCC(=C[C@@H]1O[Si](C(C)C)(C(C)C)C(C)C)[C@H]23)OCO4 yielded a GI50 [1] of 25 µM, a GI50 [2] of 3 µM and a GI50 [3] of 38 µM. For the same molecule, the GI50 [4] was 21 µM, the GI50 [5] was 38 µM and the GI50 [6] was 20 µM. The GI50 [7] was 9 µM and the GI50 [8] was 13 µM.
Work on CC(=O)O[C@H]1[C@H]2c3cc4c(cc3CN3CCC(=C[C@@H]1O[Si](C(C)C)(C(C)C)C(C)C)[C@H]23)OCO4 yielded a GI50 [1] of 27 µM, a GI50 [2] of 6 µM and a GI50 [3] of 30 µM. It also gave a GI50 [4] of 36 µM, a GI50 [5] of 34 µM and a GI50 [6] of 26 µM. The GI50 [7] was 18 µM and the GI50 [8] was 15 µM.
Work on CCCCCCCCCCCCCCCC(=O)O[C@H]1[C@H]2c3cc4c(cc3CN3CCC(=C[C@@H]1O)[C@H]23)OCO4 yielded a GI50 [1] of 32 µM, a GI50 [2] of 7 µM and a Stability [9] of 3 days. It also gave a GI50 [3] of 28 µM, a GI50 [4] of 27 µM and a GI50 [5] of 35 µM. For the same molecule, the GI50 [6] was 29 µM, the GI50 [7] was 26 µM and the GI50 [8] was 24 µM.
CCCCCCCCCCCCCCCCCC(=O)O[C@H]1[C@H]2c3cc4c(cc3CN3CCC(=C[C@@H]1O)[C@H]23)OCO4 showed a GI50 [1] of 38 µM, a GI50 [2] of 16 µM and a Stability [9] of 3 days. It also gave a GI50 [3] of 23 µM, a GI50 [4] of 24 µM and a GI50 [5] of 34 µM. The GI50 [6] was 26 µM, the GI50 [7] was 23 µM and the GI50 [8] was 8 µM.
Work on CCCCCCCC/C=C\CCCCCCCC(=O)O[C@H]1[C@H]2c3cc4c(cc3CN3CCC(=C[C@@H]1O)[C@H]23)OCO4 yielded a GI50 [1] of 30 µM, a GI50 [2] of 0.8 µM and a Stability [9] of 3 days. The GI50 [3] was 21 µM, the GI50 [4] was 14 µM and the GI50 [5] was 30 µM. It also gave a GI50 [6] of 22 µM, a GI50 [7] of 14 µM and a GI50 [8] of 4 µM.
CC/C=C\C/C=C\C/C=C\C/C=C\C/C=C\C/C=C\CCC(=O)O[C@H]1[C@H]2c3cc4c(cc3CN3CCC(=C[C@@H]1O)[C@H]23)OCO4 showed a GI50 [1] of 21 µM, a GI50 [2] of 3 µM and a Stability [9] of 3 days. It also gave a GI50 [3] of 18 µM, a GI50 [4] of 20 µM and a GI50 [5] of 25 µM. The GI50 [6] was 19 µM, the GI50 [7] was 15 µM and the GI50 [8] was 8 µM.
In the case of O[C@H]1C=C2CCN3Cc4cc5c(cc4[C@H]([C@@H]1OCc1ccccc1)[C@@H]23)OCO5, the GI50 [1] is reported as 74 µM, the GI50 [2] is reported as 34 µM and the GI50 [3] is reported as 57 µM. For the same molecule, the GI50 [4] was 80 µM, the GI50 [5] was greater than 100 µM and the GI50 [6] was 97 µM. It also gave a GI50 [7] of 67 µM and a GI50 [8] of 50 µM.
For O=c1c2cc3c(cc2c2cccc4ccn1c42)OCO3, the GI50 [1] was 27 µM, the GI50 [2] was 96 µM and the GI50 [3] was 34 µM. The GI50 [4] was 19 µM, the GI50 [5] was greater than 100 µM and the GI50 [6] was greater than 100 µM. The GI50 [7] was 96 µM and the GI50 [8] was 27 µM.
For CC(=O)Oc1cc2ccn3c(=O)c4cc5c(cc4c(c1)c23)OCO5, the GI50 [1] was 7 µM, the GI50 [2] was 18 µM and the GI50 [3] was 5 µM. The GI50 [4] was 14 µM, the GI50 [5] was 21 µM and the GI50 [6] was 21 µM. The GI50 [7] was 18 µM and the GI50 [8] was 5 µM.
For CC(C)(C)OC(=O)O[C@H]1[C@H]2c3cc4c(cc3CN3CCC(=C[C@@H]1OC(=O)OC(C)(C)C)[C@H]23)OCO4, the GI50 [1] was 5 µM, the GI50 [2] was 4 µM and the GI50 [3] was 4 µM. The GI50 [4] was 9 µM, the GI50 [5] was 20 µM and the GI50 [6] was 22 µM. For the same molecule, the GI50 [7] was 3 µM and the GI50 [8] was 4 µM.
CCOC(=O)C[C@@]12C=C[C@@H](OC(C)=O)[C@H]3c4cc5c(cc4CN(CC1)[C@@H]32)OCO5 showed a GI50 [1] greater than 100 µM, a GI50 [2] greater than 100 µM and a GI50 [3] of 79 µM. The GI50 [4] was greater than 100 µM, the GI50 [5] was greater than 100 µM and the GI50 [6] was greater than 100 µM. It also gave a GI50 [7] greater than 100 µM and a GI50 [8] greater than 100 µM.
Molecule CC(=O)O[C@H]1[C@H]2c3cc4c(cc3CN3CCC(=C[C@@H]1O)[C@H]23)OCO4 has a GI50 [1] of 4 µM, a GI50 [2] of 2 µM and a GI50 [3] of 43 µM. It also gave a GI50 [4] of 11 µM, a GI50 [5] of 3 µM and a GI50 [6] of 3 µM. For the same molecule, the GI50 [7] was 3 µM and the GI50 [8] was 4 µM.
O=c1c2cc3c(cc2c2cccc4c2n1CC4)OCO3 gave a GI50 [1] of 16 µM, a GI50 [2] of 24 µM and a GI50 [3] of 8 µM. It also gave a GI50 [4] of 14 µM, a GI50 [5] of 33 µM and a GI50 [6] of 38 µM. For the same molecule, the GI50 [7] was 24 µM and the GI50 [8] was 4 µM.
In the case of CCC(=O)O[C@H]1[C@H]2c3cc4c(cc3CN3CCC(=C[C@@H]1OC(=O)CC)[C@H]23)OCO4, the GI50 [1] is reported as 22 µM, the GI50 [2] is reported as 0.6 µM and the GI50 [3] is reported as 29 µM. The GI50 [4] was 8 µM, the GI50 [5] was 43 µM and the GI50 [6] was 41 µM. It also gave a GI50 [7] of 4 µM and a GI50 [8] of 3 µM.
In the case of C=CCO[C@H]1[C@H]2c3cc4c(cc3CN3CCC(=C[C@@H]1OCC=C)[C@H]23)OCO4 [DIALLYLLYCORINE], the GI50 [1] is reported as 0.2 µM, the RatioGI50 [10] is reported as 100 and the GI50 [2] is reported as 4 µM. It also gave a GI50 [3] of 4 µM, a GI50 [4] of 2 µM and a GI50 [5] of 6 µM. It also gave a GI50 [6] of 1 µM, a GI50 [7] of 4 µM and a GI50 [8] of 0.03 µM.
Molecule O[C@H]1[C@H]2c3cc4c(cc3CN3CCC(=C[C@@H]1O)[C@H]23)OCO4 [LYCORINE] has a GI50 [1] of 4 µM, a GI50 [2] of 3 µM and a GI50 [3] of 2 µM. The GI50 [4] was 0.9 µM, the GI50 [5] was 4 µM and the GI50 [6] was 4 µM. For the same molecule, the GI50 [7] was 0.9 µM and the GI50 [8] was 3 µM.
